Data on seven molecules can be found in article PMC4245164 (ACS Chemical Biology, 2014).

Bounds are passed on as bounds.

Assay [1] deals with Pmp22. Briefly: S16 GLuc and secNLuc Pmp22 reporter qHTS follow-up assays. As to conditions: for effect on reporter activity: GLuc and secNLuc reporters; for potency on Pmp22 expression: data not shown. It counts as cell-based, rat.
Another assay concerns PMP22 regulatory element. Briefly: S16 intronic enhancer FLuc reporter assay. In kind it is cell-based, rat. The settings on record: retest after completion of the study. Summed up:
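S16 cells carrying a randomly integrated firefly luciferase reporter driven by the Pmp22 intronic enhancer were retested with test compound after the main study. Data are shown with standard deviation of two replicates.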
On the technique in general: In a reporter assay the amount or activity of a reporter protein is the signal.

Assay [2] deals with Pmp22. Description: S16 secNLuc reporter cell assay. It counts as cell-based, rat.
Assay [3] concerns major myelin genes and their regulators. Briefly: Quantitative RT-PCR of co-regulated myelin genes and regulators in S16 cells. As to conditions: qRT-PCR, 1 or 10 nM, 24 h. It counts as cell-based, rat. In a few lines:
(§1)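 S16 rat Schwann cells were plated at 2×10^5 cells/well in 6-well plates. They were treated for 24 h with test compound at 1 nM or 10 nM, or with DMSO (0.6%) only. RNA was purified and reverse-transcribed to cDNA. qPCR used SYBR green reactions or Taqman-based custom microfluidic arrays. Data were normalized to ActB and expressed relative to the untreated sample, set to 1 for each gene.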
(Real-time PCR tracks product formation cycle by cycle.)

The subject of assay [4] is Pmp22. Briefly: Quantitative RT-PCR of endogenous Pmp22 in S16 cells. The settings on record: qRT-PCR, 1 or 10 nM, 24 h. In kind it is cell-based, rat. Summed up: as §1
For another assay, the system named is CMT1A patients. The settings on record: human clinical trials; cited from earlier work.

For the molecule `CC(=O)[C@@]1(O)CC[C@H]2[C@@H]3CCC4=CC(=O)CC[C@]4(C)C3(F)[C@@H](O)C[C@@]21C` (stereo partly drawn) [flugestone], the “effect on reporter activity” value with Pmp22 [1] is given as “increasing reporter activity”.

Regarding `CCC/C=C/C=C/C(=O)O[C@H]1/C(=C/C(=O)OC)C[C@H]2C[C@H]([C@@H](C)O)OC(=O)C[C@H](O)C[C@@H]3C[C@H](OC(C)=O)C(C)(C)[C@](O)(C[C@@H]4C/C(=C/C(=O)OC)C[C@H](/C=C/C(C)(C)[C@]1(O)O2)O4)O3` [bryostatin, Bryostatin 1], the “effect in the intronic FLuc assay” value in the assay with PMP22 regulatory element is “no inhibitory effect”. Also, the “efficacy relative to the control, bortezomib” value with Pmp22 [2] (S16 NLuc assay, full titration response profile) is reported as “partial efficacy”. In addition, in assay [3], the Myelin-associated glycoprotein expression entry is “decline to a greater degree than Pmp22”, the Periaxin expression entry is given as “decline to a greater degree than Pmp22” and the “expression of most of the other tested genes” value is reported as “not affected”. In the assay with Pmp22 [4], the “Pmp22 expression relative to untreated S16 cells” value is ≤ 50%.

Take `O=C1O[C@H]([C@@H](O)CO)C(O)=C1O` [ascorbic acid]: in the assay on CMT1A patients, the “effect in CMT1A patients” value was “have not shown a significant effect”.

Consider `Cn1cc(C2=C(c3cn(C4CCN(Cc5ccccn5)CC4)c4ccccc34)C(=O)NC2=O)c2ccccc21` [enzastaurin], for which the “potency on Pmp22 expression” value in the assay with Pmp22 [1] is given as “lack of potency”.

On to `CC#C[C@]1(O)CC[C@H]2[C@@H]3CCC4=CC(=O)CCC4=C3[C@@H](c3ccc(N(C)C)cc3)C[C@@]21C` [mifepristone], for which the “effect on reporter activity” value with Pmp22 [1] is recorded as “marginal effect”.

For the molecule `CCCCCCCCCCCCCC(=O)O[C@@H]1[C@@H](C)[C@@]2(O)[C@@H](C=C(CO)C[C@]3(O)C(=O)C(C)=C[C@@H]23)[C@@H]2C(C)(C)[C@]12OC(C)=O` [PMA, Phorbol 12-myristate 13-acetate], the “effect on Pmp22 reporter expression” value in the assay on Pmp22 [2] (nanomolar levels, 24 h, secNLuc S16 cell line) is “repression”.

Turning to `COc1ccc2c(c1)c(C1=C(c3c[nH]c4ccccc34)C(=O)NC1=O)cn2CCCN(C)C` [Go 6983], in the assay on Pmp22 [1], the “potency on Pmp22 expression” value is “lack of potency”.
